Experimental data as given in ChEMBL document CHEMBL3758103, “Anti-herpetic and anti-dengue activity of abietane ferruginol analogues synthesized from (+)-dehydroabietylamine” (Eur J Med Chem, 2016).
≈ marks a conversion by molar mass, not a printed value. Calls of active or inactive are those of the source. The rule behind the calls is not given here.

Tests used:
dengue virus type 2 [1] = assay: Antiviral activity against DENV-2 New guinea infected in African green monkey Vero cells assessed as maximal non toxic concentration causing inhibition of virus-induced cytopathic effect after 3 days by crystal violet staining based inverted microscopic analysis; format: functional
dengue virus type 2 [2] = assay: Antiviral activity against DENV-2 New guinea infected in African green monkey Vero cells assessed as reduction in plaque formation administered post viral infection after 8 days by crystal violet staining technique; format: functional, organism-based; details: 192 h
Summary of the method: (§1)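 Plaque reduction on Vero monolayers (2.5 × 10^4 cells/well) infected with 100 PFU/well. Pre-infection arm: virus–compound mixture added for 1 h at 37 °C, PBS wash, then CMC overlay. Post-infection arm: virus adsorbed 1 h, washed, then compound given in CMC. CMC was 1% for HHV-1, 0.75% for HHV-2 and 2% for DENV-2. Plates ran 72 h (HHV) or 8 days (DENV-2) before crystal violet staining. EC50 came from linear regression over ≥4 dilutions in quadruplicate.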

dengue virus type 2 [3] = assay: Antiviral activity against DENV-2 New guinea infected in African green monkey Vero cells assessed as inhibition of virus-induced cytopathic effect after 3 days by crystal violet staining based inverted microscopic analysis relative to control; format: functional, organism-based
Fusarium oxysporum = assay: Antifungal activity against Fusarium oxysporum ATCC 48112 assessed as microbial growth inhibition after 48 hrs by microdilution assay; format: functional, organism-based
Summary of the method: (§2)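 Broth microdilution under CLSI M38-A with modifications, in duplicate, at final compound concentrations of 50–3.125 μg/mL. […] Values are the geometric mean of duplicate tests in three assays. Assay DMSO was 0.05%.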

Human alphaherpesvirus 2 [4] = assay: Antiviral activity against HHV-2 VR-734-G infected in African green monkey Vero cells assessed as viral plaque size reduction at 20.8 uM after 72 hrs by crystal violet staining based inverted microscopic analysis relative to control; format: functional; design: scale not given: the % may be the effect or the level left
Summary of the method: (§3)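 Vero cells (2.5 × 10^4/well) infected with 100 PFU/well, with compound in CMC added 2 h after infection. Incubation was 72 h for HHV strains and 8 days for DENV-2, then formaldehyde/crystal violet staining. Twenty plaques per concentration per well were imaged and their areas […] measured against mock-treated controls. Two experiments in duplicate.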

Human alphaherpesvirus 1 [5] = assay: Antiviral activity against HHV-1 CDC Atlanta infected in African green monkey Vero cells assessed as reduction in plaque formation administered post viral infection after 72 hrs by crystal violet staining technique; format: functional, organism-based; summary of the method: as §1
Vero [6] = assay: Selectivity index, ratio of IC50 for African green monkey Vero cells to IC50 for human U937 cells; format: functional
Summary of the method: (§4)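 SI calculated as Vero IC50 divided by HeLa, Jurkat or U937 IC50, all from the 48 h MTT assay.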

[7] = system: Trichophyton mentagrophytes; assay: Antifungal activity against Trichophyton mentagrophytes ATCC 24198 assessed as microbial growth inhibition after 6 days by microdilution assay; format: functional; details: ATCC 24198, 144 h; summary of the method: as §2
Jurkat [8] = assay: Selectivity index, ratio of IC50 for African green monkey Vero cells to IC50 for human Jurkat cells; format: functional; summary of the method: as §4
[9] = Selectivity index, ratio of IC50 for African green monkey vero cells to EC50 for HHV-1 compound administered post viral infection
Summary of the method: (§5)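 Antiviral SI calculated as Vero IC50 divided by the post-infection plaque-reduction EC50 for each virus on Vero cells.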

Human alphaherpesvirus 1 [10] = assay: Antiviral activity against HHV-1 CDC Atlanta infected in African green monkey Vero cells assessed as maximal non toxic concentration causing reduction of viral titer after 48 hrs by crystal violet staining assay; format: functional
Summary of the method: (§6)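 End-point titration on Vero monolayers (2.0 × 10^4 cells/well, ≥80% confluent) with 10 TCID50 virus. Virus–compound mixtures (6.25–50 μg/mL) in DMEM/2% FBS with CMC (1% for HHV-1, 0.5% for HHV-2) were held 15 min at room temperature. Incubation was 48 h (HHV-1) or 72 h (HHV-2) at 37 °C, then formaldehyde/crystal violet staining and plaque counting. Read-out is the viral titer reduction factor. Two experiments in quadruplicate.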

Human alphaherpesvirus 2 [11] = assay: Antiviral activity against HHV-2 VR-734-G infected in African green monkey Vero cells assessed as reduction of viral titer at maximal non-toxic concentration after 72 hrs by crystal violet staining assay relative to control; format: functional; summary of the method: as §6
Vero [12] = assay: Cytotoxicity against African green monkey Vero cells assessed as inhibition of cell proliferation after 72 hrs; format: cell-based; details: Chlorocebus sabaeus
Vero [13] = assay: Cytotoxicity against African green monkey Vero cells assessed as inhibition of cell proliferation after 8 days; format: cell-based; details: Chlorocebus sabaeus, 192 h
[14] = Cytotoxicity against human U937 cells assessed as cell growth inhibition after 48 hrs by MTT assay; format: functional, cell-based; details: U-937, 48 h
Summary of the method: (§7)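 MTT assay. Vero and HeLa cells plated at 2.0 × 10^4/well and preincubated 24 h; Jurkat and U937 plated at 3.0 × 10^4/well. Compounds were applied 48 h at 37 °C, 5% CO2, with 0.05% DMSO. Absorbance read at 570 nm and IC50 taken by linear regression. Values are the geometric mean of two experiments in quadruplicate.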

Trichophyton rubrum = assay: Antifungal activity against Trichophyton rubrum ATCC 28188 assessed as microbial growth inhibition after 6 days by microdilution assay; format: functional; details: ATCC 28188, 144 h; summary of the method: as §2
Aspergillus flavus = assay: Antifungal activity against Aspergillus flavus ATCC 204304 assessed as microbial growth inhibition by microdilution assay; format: functional, organism-based; summary of the method: as §2
Aspergillus fumigatus = assay: Antifungal activity against Aspergillus fumigatus ATCC 204305 assessed as microbial growth inhibition by microdilution assay; format: functional, organism-based; summary of the method: as §2
Human alphaherpesvirus 1 [15] = assay: Antiviral activity against HHV1 CDC Atlanta infected in African green monkey Vero cells assessed as reduction of viral titer at maximal non-toxic concentration after 48 hrs by crystal violet staining assay relative to control; format: functional; summary of the method: as §6
Jurkat [16] = assay: Cytotoxicity against human Jurkat cells assessed as cell growth inhibition after 48 hrs by MTT assay; format: functional, cell-based; summary of the method: as §7
Candida parapsilosis = assay: Antifungal activity against Candida parapsilosis ATCC 22019 assessed as microbial growth inhibition after 24 hrs by microdilution assay; format: functional, organism-based
Summary of the method: (§8)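 Yeast microdilution by the AFST-EUCAST method at an inoculum of 1–5 × 10^5 CFU/mL, final compound concentrations 50–3.125 μg/mL, in duplicate. MIC is the lowest concentration giving 90% growth reduction after 24 h at 35 °C. Untreated inoculum served as negative control. Values are the geometric mean of duplicate tests in three assays.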

Human alphaherpesvirus 2 [17] = assay: Antiviral activity against HHV-2 VR-734-G infected in African green monkey Vero cells assessed as reduction in plaque formation administered simultaneously with virus for 1 hr measured after 72 hrs by crystal violet staining technique; format: functional, organism-based; summary of the method: as §1
HeLa [18] = assay: Cytotoxicity against human HeLa cells assessed as cell growth inhibition after 48 hrs by MTT assay; format: functional, cell-based; summary of the method: as §7
[19] = Selectivity index, ratio of IC50 for African green monkey vero cells to EC50 for HHV-2 compound administered post viral infection; summary of the method: as §5
Human alphaherpesvirus 2 [20] = assay: Antiviral activity against HHV-2 VR-734-G infected in African green monkey Vero cells assessed as maximal non toxic concentration causing reduction of viral titer after 72 hrs by crystal violet staining assay; format: functional; summary of the method: as §6
Vero [21] = assay: Cytotoxicity against African green monkey Vero cells assessed as cell growth inhibition after 48 hrs by MTT assay; format: cell-based; details: Chlorocebus sabaeus; summary of the method: as §7
HeLa [22] = assay: Selectivity index, ratio of IC50 for African green monkey Vero cells to IC50 for human HeLa cells; format: functional; summary of the method: as §4
Human alphaherpesvirus 1 [23] = assay: Antiviral activity against HHV-1 CDC Atlanta infected in African green monkey Vero cells assessed as reduction in plaque formation administered simultaneously with virus for 1 hr measured after 72 hrs by crystal violet staining technique; format: functional, organism-based; summary of the method: as §1
[24] = Selectivity index, ratio of IC50 for African green monkey vero cells to EC50 for DENV-2 compound administered post viral infection; summary of the method: as §5
Human alphaherpesvirus 2 [25] = assay: Antiviral activity against HHV-2 VR-734-G infected in African green monkey Vero cells assessed as reduction in plaque formation administered post viral infection after 72 hrs by crystal violet staining technique; format: functional, organism-based; details: Human alphaherpesvirus 2, VR-734-G; summary of the method: as §1
dengue virus type 2 [26] = assay: Antiviral activity against DENV-2 New guinea infected in African green monkey Vero cells assessed as reduction in plaque formation administered simultaneously with virus for 1 hr measured after 8 days by crystal violet staining technique; format: functional, organism-based; summary of the method: as §1
Aspergillus terreus = assay: Antifungal activity against Aspergillus terreus CDC 317 assessed as microbial growth inhibition by microdilution assay; format: functional, organism-based; summary of the method: as §2
Candida tropicalis = assay: Antifungal activity against Candida tropicalis ATCC 200956 assessed as microbial growth inhibition after 24 hrs by microdilution assay; format: functional, organism-based; summary of the method: as §8
Candida albicans = assay: Antifungal activity against Candida albicans […] assessed as microbial growth inhibition after 24 hrs by microdilution assay; format: functional, organism-based; summary of the method: as §8
dengue virus type 2 [27] = assay: Antiviral activity against DENV-2 New guinea infected in African green monkey Vero cells assessed as viral plaque size reduction at 3.6 uM after 8 days by crystal violet staining based inverted microscopic analysis relative to control; format: functional; design: scale not given: the % may be the effect or the level left; summary of the method: as §3
Human alphaherpesvirus 1 [28] = assay: Antiviral activity against HHV-1 CDC Atlanta infected in African green monkey Vero cells assessed as viral plaque size reduction at 29 uM after 72 hrs by crystal violet staining based inverted microscopic analysis relative to control; format: functional; design: scale not given: the % may be the effect or the level left; summary of the method: as §3
Human alphaherpesvirus 1 [29] = assay: Antiviral activity against acyclovir-resistant HHV-1 29R infected in African green monkey Vero cells assessed as viral plaque size reduction at 29 uM after 72 hrs by crystal violet staining based inverted microscopic analysis relative to control; format: functional; design: scale not given: the % may be the effect or the level left; summary of the method: as §3

SMILES | EC50 (dengue virus type 2 [2]) [µM] | Activity (dengue virus type 2 [3]) | Activity (Fusarium oxysporum) | MNTD (Human alphaherpesvirus 1 [10]) | fold change (FC) (Human alphaherpesvirus 2 [11]) | IC50 (Vero [12]) [µM] | IC50 (Vero [13]) [µM] | IC50 [14] [µM] | Activity (Aspergillus flavus) | Activity (Aspergillus fumigatus) | fold change (FC) (Human alphaherpesvirus 1 [15]) | IC50 (Jurkat [16]) [µM] | Activity (Candida parapsilosis) | EC50 (Human alphaherpesvirus 2 [17]) | IC50 (HeLa [18]) [µM] | Ratio IC50/EC50 [19] | MNTD (Human alphaherpesvirus 2 [20]) [µM] | EC50 (Human alphaherpesvirus 1 [23]) | Ratio IC50/EC50 [24] | EC50 (Human alphaherpesvirus 2 [25]) [µM] | other results
NC(=O)c1ncn([C@@H]2O[C@H](CO)[C@@H](O)[C@H]2O)n1 [RIBAVIRIN] | 13.5 | Active |  |  |  |  |  |  |  |  |  |  |  |  |  |  |  |  |  |  | MNTD (dengue virus type 2 [1]): 123 µM
CC(C)c1cc2c(cc1O)[C@@]1(C)CCC[C@@](C)(C=O)[C@@H]1CC2 [18-OXOFERRUGINOL] | 5 | Active | inactive | inactive | 1000 | 97.8 | 52.2 | 33.2 | inactive | inactive | inactive | 21.6 | inactive | Not Active | 60 | 5.9 | 41.7 | Not Active | 10.4 | 16.6 | Activity (Human alphaherpesvirus 2 [4]): 68.2%; EC50 (Human alphaherpesvirus 1 [5]; Human alphaherpesvirus 1, CDC Atlanta, Vero, 72 h, read-out: EC50): 19.6 µM; Ratio IC50 (Vero [6]): 2.7; MIC80 [7]: 83.3 µM (≈ 25 µg/mL); Ratio IC50 (Jurkat [8]): 4.2; Ratio IC50/EC50 [9]: 4.9; MIC80 (Trichophyton rubrum): 41.7 µM (≈ 12.5 µg/mL); IC50 (Vero [21]): 90.8 µM; Ratio IC50 (HeLa [22]): 1.5; EC50 (dengue virus type 2 [26]): Not Active; Activity (Aspergillus terreus): inactive; Activity (Candida tropicalis): inactive; Activity (Candida albicans): inactive
CC(C)c1cc2c(cc1O)[C@@]1(C)CCC[C@@](C)(CN3C(=O)c4ccccc4C3=O)[C@@H]1CC2 | 1.4 | Active | inactive | 14.5 µM | 1000 | 191 | 80.8 | > 50 | inactive | inactive | 100 | > 50 | inactive | Not Active | > 50 | 10 | 29 | Not Active | 57.7 | 19.2 | Activity (dengue virus type 2 [27]): 77.9%; EC50 (Human alphaherpesvirus 1 [5]; vero): Not Active; Activity (Human alphaherpesvirus 1 [28]): 93.7%; Activity (Human alphaherpesvirus 1 [29]): 87.1%; EC50 (dengue virus type 2 [26]): Not Active; Activity (Aspergillus terreus): inactive; Activity (Candida tropicalis): inactive; Activity (Candida albicans): inactive
